The record followed here is ChEMBL document CHEMBL3864165, “Design, synthesis, and AChE inhibitory activity of new benzothiazole-piperazines” (Bioorg Med Chem Lett, 2016).

pIC50, pKi: −log10 of the molar value.

What is called inhibition is the drop in the measured response relative to a control, in per cent. Lower therefore signals little suppression. A word on the pIC50: it is the IC50 on a negative log10 scale, so that one unit is a factor of ten. A higher pIC50 goes with a low IC50. As a reminder, the pKi is the Ki on a negative log10 scale, so that one unit is a factor of ten. A low value points to a large Ki. As usually defined, the IC50 is the concentration that gives 50% inhibition.

Data set [1] has as its target Acetylcholinesterase (Electrophorus electricus) (UniProt O42275). The data set can be described thus: Inhibition of electric eel AChE at 10^-6 M preincubated for 15 mins followed by acetylthiocholine iodide substrate addition measured for 5 mins by Ellman's spectrophotometric method relative to control.
Data set [2] shares this target. Briefly: Inhibition of electric eel AChE at 10^-3 M preincubated for 15 mins followed by acetylthiocholine iodide substrate addition measured for 5 mins by Ellman's spectrophotometric method relative to control. In general terms: Ellman's reagent forms a yellow product with free thiols.
The target is the same in data set [3]. Briefly: Inhibition of electric eel AChE at 10^-4 M preincubated for 15 mins followed by acetylthiocholine iodide substrate addition measured for 5 mins by Ellman's spectrophotometric method relative to control.
For data set [4], the target named is T1, Acetylcholinesterase (Electrophorus electricus, UniProt O42275). The data set can be described thus: Inhibition of electric eel AChE preincubated for 15 mins followed by acetylthiocholine iodide substrate addition measured for 5 mins by Ellman's spectrophotometric method.
The target of data set [5] is Acetylcholinesterase (Electrophorus electricus) (UniProt O42275). The data set can be described thus: Inhibition of electric eel AChE at 10^-7 M preincubated for 15 mins followed by acetylthiocholine iodide substrate addition measured for 5 mins by Ellman's spectrophotometric method relative to control.
The target of data set [6] is T1, Acetylcholinesterase. The data set can be described thus: Mixed-type inhibition of electric eel AChE preincubated for 15 mins followed by acetylthiocholine iodide substrate addition measured for 5 mins by Lineweaver-Burk plot analysis. Put shortly: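 Substrate-velocity curves recorded with and without inhibitor, with initial velocities measured at acetylthiocholine (ATC) concentrations from 600 µM down to 18.75 µM. Data analysed as 1/V plots. Ki taken as the x-axis intercept of a secondary plot of 1/V versus inhibitor concentration.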

Data set [7] is described as follows: Cytotoxicity against mouse NIH/3T3 cells after 24 hrs by MTT assay. The following applies: NIH/3T3 cells. A general note: Tetrazolium dyes change colour on reduction, which living cells bring about.
The test system of data set [8] is Salmonella typhimurium. Briefly: Genotoxicity in Salmonella typhimurium TA98 assessed as increase in number of revertants at 0.156 mg/ml in presence of aroclor-1254-induced Sprague-Dawley rat liver S9 fraction by Ames-MPF assay relative to control. Particulars: salmonella enterica subsp. enterica serovar typhimurium. The class given is toxicity, organism-based. Put shortly: (§1)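 Ames MPF microplate fluctuation format, run with and without S9 metabolic activation. The read-out is the count of positive (revertant) wells. A run is accepted only when positive controls give more than 25 positive wells and negative controls give fewer than eight.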

Data set [9] concerns Salmonella typhimurium. Briefly: Genotoxicity in Salmonella typhimurium TA98 assessed as increase in number of revertants at 0.3125 mg/ml in presence of aroclor-1254-induced Sprague-Dawley rat liver S9 fraction by Ames-MPF assay relative to control. The format is toxicity, organism-based. Particulars: salmonella enterica subsp. enterica serovar typhimurium. Put shortly: as §1

Data set [10] has as its system Salmonella typhimurium. Briefly: Genotoxicity in Salmonella typhimurium TA98 assessed as increase in number of revertants at 0.625 mg/ml in presence of aroclor-1254-induced Sprague-Dawley rat liver S9 fraction by Ames-MPF assay relative to control. Particulars: salmonella enterica subsp. enterica serovar typhimurium. The format is toxicity, organism-based. Put shortly: as §1

Data set [11] deals with Salmonella typhimurium. Briefly: Genotoxicity in Salmonella typhimurium TA98 assessed as increase in number of revertants at 1.25 mg/ml in presence of aroclor-1254-induced Sprague-Dawley rat liver S9 fraction by Ames-MPF assay relative to control. The format is toxicity, organism-based. Particulars: salmonella enterica subsp. enterica serovar typhimurium. Put shortly:
as §1

Data set [12] deals with Salmonella typhimurium. The data set can be described thus: Genotoxicity in Salmonella typhimurium TA98 assessed as increase in number of revertants at 2.5 mg/ml in presence of aroclor-1254-induced Sprague-Dawley rat liver S9 fraction by Ames-MPF assay relative to control. The class given is toxicity, organism-based. The following applies: salmonella enterica subsp. enterica serovar typhimurium. Put shortly:
as §1

Data set [13] relates to Salmonella typhimurium. The data set can be described thus: Genotoxicity in Salmonella typhimurium TA98 assessed as increase in number of revertants at 5 mg/ml in presence of aroclor-1254-induced Sprague-Dawley rat liver S9 fraction by Ames-MPF assay relative to control. The class given is toxicity, organism-based. Particulars: salmonella enterica subsp. enterica serovar typhimurium. Put shortly:
as §1

Data set [14] deals with Salmonella typhimurium. The data set can be described thus: Genotoxicity in Salmonella typhimurium TA98 assessed as increase in number of revertants at 0.156 mg/ml in absence of aroclor-1254-induced Sprague-Dawley rat liver S9 fraction by Ames-MPF assay relative to control. The class given is toxicity, organism-based. Particulars: salmonella enterica subsp. enterica serovar typhimurium. Put shortly: as §1

Data set [15] has as its system Salmonella typhimurium. The data set can be described thus: Genotoxicity in Salmonella typhimurium TA98 assessed as increase in number of revertants at 0.3125 mg/ml in absence of aroclor-1254-induced Sprague-Dawley rat liver S9 fraction by Ames-MPF assay relative to control. The class given is toxicity, organism-based. The following applies: salmonella enterica subsp. enterica serovar typhimurium. Put shortly: as §1

For data set [16], the system named is Salmonella typhimurium. Briefly: Genotoxicity in Salmonella typhimurium TA98 assessed as increase in number of revertants at 0.625 mg/ml in absence of aroclor-1254-induced Sprague-Dawley rat liver S9 fraction by Ames-MPF assay relative to control. The format is toxicity, organism-based. The following applies: salmonella enterica subsp. enterica serovar typhimurium. Put shortly: as §1

For data set [17], the system named is Salmonella typhimurium. Briefly: Genotoxicity in Salmonella typhimurium TA98 assessed as increase in number of revertants at 1.25 mg/ml in absence of aroclor-1254-induced Sprague-Dawley rat liver S9 fraction by Ames-MPF assay relative to control. The class given is toxicity, organism-based. Particulars: salmonella enterica subsp. enterica serovar typhimurium. Put shortly:
as §1

The subject of data set [18] is Salmonella typhimurium. Briefly: Genotoxicity in Salmonella typhimurium TA98 assessed as increase in number of revertants at 2.5 mg/ml in absence of aroclor-1254-induced Sprague-Dawley rat liver S9 fraction by Ames-MPF assay relative to control. The class given is toxicity, organism-based. Particulars: salmonella enterica subsp. enterica serovar typhimurium. Put shortly:
as §1

The subject of data set [19] is Salmonella typhimurium. The data set can be described thus: Genotoxicity in Salmonella typhimurium TA98 assessed as increase in number of revertants at 5 mg/ml in absence of aroclor-1254-induced Sprague-Dawley rat liver S9 fraction by Ames-MPF assay relative to control. The format is toxicity, organism-based. The following applies: salmonella enterica subsp. enterica serovar typhimurium. Put shortly:
as §1

Data set [20] relates to Salmonella typhimurium. Briefly: Genotoxicity in Salmonella typhimurium TA100 assessed as increase in number of revertants at 0.156 mg/ml in presence of aroclor-1254-induced Sprague-Dawley rat liver S9 fraction by Ames-MPF assay relative to control. The class given is toxicity, organism-based. The following applies: salmonella enterica subsp. enterica serovar typhimurium. Put shortly:
as §1

Data set [21] has as its system Salmonella typhimurium. Briefly: Genotoxicity in Salmonella typhimurium TA100 assessed as increase in number of revertants at 0.3125 mg/ml in presence of aroclor-1254-induced Sprague-Dawley rat liver S9 fraction by Ames-MPF assay relative to control. The class given is toxicity, organism-based. Particulars: salmonella enterica subsp. enterica serovar typhimurium. Put shortly:
as §1

The test system of data set [22] is Salmonella typhimurium. Briefly: Genotoxicity in Salmonella typhimurium TA100 assessed as increase in number of revertants at 0.625 mg/ml in presence of aroclor-1254-induced Sprague-Dawley rat liver S9 fraction by Ames-MPF assay relative to control. The format is toxicity, organism-based. The following applies: salmonella enterica subsp. enterica serovar typhimurium. Put shortly:
as §1

Data set [23] has as its system Salmonella typhimurium. The data set can be described thus: Genotoxicity in Salmonella typhimurium TA100 assessed as increase in number of revertants at 1.25 mg/ml in presence of aroclor-1254-induced Sprague-Dawley rat liver S9 fraction by Ames-MPF assay relative to control. The format is toxicity, organism-based. Particulars: salmonella enterica subsp. enterica serovar typhimurium. Put shortly:
as §1

For data set [24], the system named is Salmonella typhimurium. The data set can be described thus: Genotoxicity in Salmonella typhimurium TA100 assessed as increase in number of revertants at 2.5 mg/ml in presence of aroclor-1254-induced Sprague-Dawley rat liver S9 fraction by Ames-MPF assay relative to control. The class given is toxicity, organism-based. Particulars: salmonella enterica subsp. enterica serovar typhimurium. Put shortly:
as §1

Data set [25] deals with Salmonella typhimurium. The data set can be described thus: Genotoxicity in Salmonella typhimurium TA100 assessed as increase in number of revertants at 5 mg/ml in presence of aroclor-1254-induced Sprague-Dawley rat liver S9 fraction by Ames-MPF assay relative to control. The class given is toxicity, organism-based. Particulars: salmonella enterica subsp. enterica serovar typhimurium. Put shortly:
as §1

Data set [26] relates to Salmonella typhimurium. Briefly: Genotoxicity in Salmonella typhimurium TA100 assessed as increase in number of revertants at 0.156 mg/ml in absence of aroclor-1254-induced Sprague-Dawley rat liver S9 fraction by Ames-MPF assay relative to control. The format is toxicity, organism-based. The following applies: salmonella enterica subsp. enterica serovar typhimurium. Put shortly:
as §1

The test system of data set [27] is Salmonella typhimurium. The data set can be described thus: Genotoxicity in Salmonella typhimurium TA100 assessed as increase in number of revertants at 0.3125 mg/ml in absence of aroclor-1254-induced Sprague-Dawley rat liver S9 fraction by Ames-MPF assay relative to control. The class given is toxicity, organism-based. Particulars: salmonella enterica subsp. enterica serovar typhimurium. Put shortly: as §1

Data set [28] deals with Salmonella typhimurium. Briefly: Genotoxicity in Salmonella typhimurium TA100 assessed as increase in number of revertants at 0.625 mg/ml in absence of aroclor-1254-induced Sprague-Dawley rat liver S9 fraction by Ames-MPF assay relative to control. The format is toxicity, organism-based. The following applies: salmonella enterica subsp. enterica serovar typhimurium. Put shortly: as §1

For data set [29], the system named is Salmonella typhimurium. Briefly: Genotoxicity in Salmonella typhimurium TA100 assessed as increase in number of revertants at 1.25 mg/ml in absence of aroclor-1254-induced Sprague-Dawley rat liver S9 fraction by Ames-MPF assay relative to control. The class given is toxicity, organism-based. The following applies: salmonella enterica subsp. enterica serovar typhimurium. Put shortly: as §1

Data set [30] relates to Salmonella typhimurium. Briefly: Genotoxicity in Salmonella typhimurium TA100 assessed as increase in number of revertants at 2.5 mg/ml in absence of aroclor-1254-induced Sprague-Dawley rat liver S9 fraction by Ames-MPF assay relative to control. The format is toxicity, organism-based. The following applies: salmonella enterica subsp. enterica serovar typhimurium. Put shortly: as §1

Data set [31] has as its system Salmonella typhimurium. The data set can be described thus: Genotoxicity in Salmonella typhimurium TA100 assessed as increase in number of revertants at 5 mg/ml in absence of aroclor-1254-induced Sprague-Dawley rat liver S9 fraction by Ames-MPF assay relative to control. The class given is toxicity, organism-based. The following applies: salmonella enterica subsp. enterica serovar typhimurium. Put shortly: as §1

T1 sequence (O42275 whole entry): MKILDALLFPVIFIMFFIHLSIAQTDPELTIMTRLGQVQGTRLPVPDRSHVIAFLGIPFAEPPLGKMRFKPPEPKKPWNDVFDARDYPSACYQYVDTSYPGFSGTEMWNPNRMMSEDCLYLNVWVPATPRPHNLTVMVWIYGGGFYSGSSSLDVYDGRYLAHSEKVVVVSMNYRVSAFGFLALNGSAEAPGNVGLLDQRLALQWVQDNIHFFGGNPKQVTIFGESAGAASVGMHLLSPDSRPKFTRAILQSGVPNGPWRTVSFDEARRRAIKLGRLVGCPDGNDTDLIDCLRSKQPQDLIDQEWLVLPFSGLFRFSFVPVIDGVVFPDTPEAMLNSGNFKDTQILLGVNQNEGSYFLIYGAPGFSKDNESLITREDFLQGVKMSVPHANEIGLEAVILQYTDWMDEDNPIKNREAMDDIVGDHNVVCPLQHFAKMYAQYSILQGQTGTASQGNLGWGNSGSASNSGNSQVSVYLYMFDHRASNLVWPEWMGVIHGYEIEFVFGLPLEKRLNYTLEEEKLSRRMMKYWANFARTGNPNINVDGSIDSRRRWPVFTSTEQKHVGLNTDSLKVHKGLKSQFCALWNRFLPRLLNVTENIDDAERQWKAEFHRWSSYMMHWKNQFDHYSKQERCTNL
Acetylcholinesterase (Electrophorus electricus), sequence (O42275 24-633 limits assumed): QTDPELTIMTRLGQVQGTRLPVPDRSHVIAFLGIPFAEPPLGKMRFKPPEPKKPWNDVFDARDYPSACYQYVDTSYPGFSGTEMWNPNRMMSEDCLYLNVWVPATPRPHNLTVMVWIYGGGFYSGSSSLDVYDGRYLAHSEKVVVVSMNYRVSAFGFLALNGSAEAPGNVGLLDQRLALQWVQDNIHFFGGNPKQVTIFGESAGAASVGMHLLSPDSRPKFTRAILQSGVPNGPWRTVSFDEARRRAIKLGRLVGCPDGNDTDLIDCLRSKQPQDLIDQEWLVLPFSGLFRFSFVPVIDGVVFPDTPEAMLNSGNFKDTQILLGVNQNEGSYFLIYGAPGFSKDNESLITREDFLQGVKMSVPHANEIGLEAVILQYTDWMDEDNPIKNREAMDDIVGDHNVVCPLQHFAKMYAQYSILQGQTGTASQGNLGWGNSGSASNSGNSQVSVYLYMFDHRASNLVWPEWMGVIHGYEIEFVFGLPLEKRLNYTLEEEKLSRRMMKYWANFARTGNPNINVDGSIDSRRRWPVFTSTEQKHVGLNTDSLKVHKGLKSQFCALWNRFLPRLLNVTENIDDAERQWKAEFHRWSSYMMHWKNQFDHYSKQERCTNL

In the case of `COc1ccc2nc(NC(=O)CN3CCN(Cc4ccc(Cl)cc4)CC3)sc2c1`, the inhibition is more than 50% in data set [1], more than 95% in data set [2] and 90% in data set [3]. This compound also had a pIC50 in [4] of 6.66.
For the compound `COc1ccc(CN2CCN(CC(=O)Nc3nc4cc(OC)c(OC)cc4s3)CC2)cc1`, the inhibition in data set [1] was more than 50%. For the same compound, in data set [4], the pIC50 is 6.60.
Turning to `COc1cc2nc(NC(=O)CN3CCN(CCCN(C)C)CC3)sc2cc1OC`, the inhibition in data set [1] is more than 50%; in data set [5], more than 50%; in data set [2], more than 95%; in [3], 90%. In data set [4], this compound had a negative logarithm of the IC50 (pIC50) of 7.24. Besides, the pKi in [6] is 6.60. This compound also showed an IC50 at 24 h in data set [7] of 100000 nM. Further, the “fold change (FC)” value in data set [8] was found to be 0.28; in data set [9], 1.4; in data set [10] it was 0.56; in data set [11], 0.84; in [12] it was 1.02; in data set [13] it was 1.49. The “fold change (FC)” value was 0.94 in data set [14]; 0.47 in data set [15]; 1.04 in [16]; 0.52 in data set [17]; 1.15 in data set [18]; 0.89 in data set [19]. In addition, the “fold change (FC)” value amounted to 0.98 in data set [20]; 0.6 in [21]; 0.53 in data set [22]; 1.36 in data set [23]; 1.36 in data set [24]; 1.43 in data set [25]. The “fold change (FC)” value was 0.79 in data set [26]; 0.9 in data set [27]; 0.69 in data set [28]; 1.32 in [29]; 0.32 in data set [30]; 0.05 in data set [31].
For `COc1cc2nc(NC(=O)CN3CCN(Cc4ccc(F)cc4)CC3)sc2cc1OC`, the inhibition in data set [1] was more than 50%. Further, the pIC50 in [4] is 6.76.
In data set [1], `COc1ccc2nc(NC(=O)CN3CCN(Cc4ccc(C)cc4)CC3)sc2c1` gave an inhibition of more than 50%. The same compound gave a pIC50 in [4] of 6.49.
For `COc1cc2nc(NC(=O)CN3CCN(Cc4ccc(Cl)cc4)CC3)sc2cc1OC`, in that order: more than 50% and 6.89.
Consider `COc1ccc2nc(NC(=O)CN3CCN(CCN(C)C)CC3)sc2c1`, for which the inhibition in data set [1] and in data set [5] was more than 50% each time. This compound also showed a pIC50 in [4] of 7.02.
